High-throughput results deposited in PubChem BioAssay by The Scripps Research Institute Molecular Screening Center.
In the library only some 1.8% were active in any assay of this set; here they are far more common.
CHRM5 agonist: agonists of human muscarinic M5 receptor (CHRM5); P08912; CHO-K1 hM5 cells, Fluo-8 calcium fluorescence; 0% DMSO wells, 100% maximal acetylcholine response; activation, % at 3 µM; actives 0.19% (n = 360,000);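 active means activation above the run's mean over test compounds plus 3 SD, cut at about 23% in these data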;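 further: signal is peak over basal fluorescence ratio across the kinetic read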
Target sequence (P08912 whole entry, looked up): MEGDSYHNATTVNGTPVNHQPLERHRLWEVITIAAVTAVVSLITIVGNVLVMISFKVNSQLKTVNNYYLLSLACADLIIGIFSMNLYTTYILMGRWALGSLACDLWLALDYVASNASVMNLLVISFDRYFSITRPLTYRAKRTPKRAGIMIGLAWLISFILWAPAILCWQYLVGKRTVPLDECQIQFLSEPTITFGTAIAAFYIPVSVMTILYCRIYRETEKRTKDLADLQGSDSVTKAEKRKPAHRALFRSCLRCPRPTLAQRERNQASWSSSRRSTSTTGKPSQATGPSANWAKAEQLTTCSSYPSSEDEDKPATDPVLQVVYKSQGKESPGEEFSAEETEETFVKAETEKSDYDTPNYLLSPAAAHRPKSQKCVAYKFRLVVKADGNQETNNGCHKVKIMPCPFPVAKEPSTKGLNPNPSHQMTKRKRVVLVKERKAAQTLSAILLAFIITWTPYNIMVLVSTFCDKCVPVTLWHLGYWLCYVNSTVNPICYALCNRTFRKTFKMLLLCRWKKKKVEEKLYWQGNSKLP
M4 ag: CHRM4 agonism in calcium assay | CHO-K1 hM4/Gqi5, Fluo-8 calcium fluorescence; vehicle 0%, full acetylcholine response 100% | activation, % at 3 µM | actives 0.14% (n = 360,000);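 active means activation above the run mean over all test wells plus 3 SD, cut at about 32% in these data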;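 further: peak over basal fluorescence ratio per well then scaled between controls; 0% = DMSO wells and 100% = acetylcholine at EC100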
M4 PAM: CHRM4 positive allosteric modulation; P08173; CHO-K1 hM4/Gqi5, Fluo-8 calcium fluorescence, ACh EC20; 0% = ACh EC20, 100% = maximal ACh; activation, % at 3 µM; actives 0.4% (n = 360,000); AID 624126;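 active means activation above its plate's cutoff, the mean activation of sample wells plus 3 SD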
CHRM5 PAM: potentiates acetylcholine response at human M5 receptor; P08912; CHO-K1 hM5, Fluo-8 calcium, ACh EC20 PAM; 0% = ACh EC20, 100% = ACh EC100; activation, % at 3 µM; actives 0.3% (n = 360,000);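 active means activation above the run cutoff, the mean activation of all test compounds plus 3 SD, cut at about 18% in these data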
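System: CHO-K1 cell line with stable human muscarinic M5 receptor expression | Also added: EC20 acetylcholine as agonist stimulus | Compound: One concentration, 3 µM final (nominal) | Timing: Fluo-8 loading 80 min at 37 °C plus 30 min room temperature | Measured by: Fluo-8 calcium dye fluorescence, kinetic read | Read-out basis: % activation, ACh-normalized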
CHRM4 antagonist: blocks acetylcholine activation of human M4 receptor; AID 624125; CHO-hM4 cells, ACh EC80, Fluo-8 calcium fluorescence; actives 0.73% (n = 360,000); P08173; inhibition, % at 3 µM;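 active means inhibition above its plate's cutoff, the mean inhibition of sample wells plus 3 SD, cut at about 27% in these data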;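 further: 0% = acetylcholine EC80 with DMSO and 100% = DMSO without agonist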
CHRM5 antagonist: blocks acetylcholine activation of human M5 receptor; P08912; CHO-hM5 cells, Fluo-8 calcium fluorescence, ACh EC80; inhibition, % at 3 µM; actives 0.59% (n = 360,000); AID 624040;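 active means inhibition above a per-plate cutoff, the mean of that plate's test compounds plus 3 SD, cut at about 27% in these data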;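 further: 0% = acetylcholine EC80 with DMSO and 100% = DMSO without agonist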
* = called active by the depositor; ! = not active in a repeat.

SMILES | CHRM5 agonist | M4 ag | M4 PAM | CHRM5 PAM | CHRM4 antagonist | CHRM5 antagonist
COc1ccc(OC)c2c1cc(C(=O)N[C@@H](C)C(=O)N[C@@H](C(=O)O)c1ccccc1)n2C | -2 | 0 | -1 | 3 | 2 | 1
Cc1ccccc1-n1c(Cn2c(=O)sc3ccccc32)nnc1SCC(=O)Nc1nccs1 | 2 | 2 | 4 | 2 | -5 | -3
C=CCNC(=O)c1cnn(-c2ccccc2)c1-c1ccccc1 | -3 | 3 | -3 | 1 | -16 | -1
CCOC(=O)Nc1nc2ccccc2s1 | 2 | 1 | -4 | -5 | -1 | 3
COc1ccc(CCN2C(=O)C(Oc3ccccc3C)C2c2ccc3c(c2)OCO3)cc1OC (centres undefined) | -1 | 5 | -6 | -16 | 29* | 11
Cc1cc(=O)n(-c2ccc3ccccc3n2)[nH]1 | 1 | 0 | 34* | 3 | 19 | -2
Cc1cc(NC(=O)COC(=O)c2cccc(S(=O)(=O)N(C)C3CCCCC3)c2)no1 | -4 | 3 | 9 | -5 | 30* | 4
Cc1noc(C)c1CSc1ccccc1C(=O)Nc1nccs1 | -5 | 1 | 5 | 30* | -7 | -8
Cc1ccccc1S(=O)(=O)Cc1ccc(C(=O)NC2CCCCCC2)o1 | 3 | 4 | 15* | 10 | 9 | -3
CCN(CC)C(=O)C1=C(C)N(CCC2=CCCCC2)C(=O)C(CC(=O)NC(c2ccccc2)c2ccccc2)C1 (centres undefined) | -1 | 1 | -1 | -3 | -8 | 4
COc1ccc(-c2cc(C(F)(F)F)nc(S(=O)(=O)CCCC(=O)Nc3cccc(O)c3)n2)cc1OC | -1 | 17 | -5 | -11 | 9 | 27*
COc1ccccc1C(=O)Nc1ccc(-c2nnc(SCC(=O)O)n2C)cc1 | -3 | 2 | 19 | 10 | 37* | 0
C[C@H](CO)N1C[C@H](C)[C@@H](CN(C)C(=O)Nc2ccc3c(c2)OCO3)Oc2c(NC(=O)Nc3ccc(C(F)(F)F)cc3)cccc2C1=O | 7 | 31 | -7 | -35 | 30* | 17
Cn1c(SCc2ccc(Br)cc2)nc2ccccc2c1=O | 1 | 5 | -6 | -10 | 8 | 8
Cn1c(-c2ccc3c(c2)OCO3)cnc1NCc1ccccc1 | -8 | 1 | -13 | -6 | 11 | 1
Cc1noc(NS(=O)(=O)c2ccc(NC(=O)c3ccc(N4C(=O)c5ccccc5C4=O)cc3)cc2)c1C | 3 | 0 | 4 | 19* | -4 | -29
COc1cc(-c2nc3ccccn3c2NCC2CCCO2)ccc1O (centres undefined) | 6 | 16 | -19 | -20 | 14 | 13
COc1ccc(NC(=O)c2[nH]ncc2[N+](=O)[O-])cc1 | 0 | 0 | 1 | 18* | -1 | -9
CC(C)N(C(=O)CN(C#N)c1nc(N(C)C)nc(N(C)C)n1)c1ccccc1 | 2 | 0 | 42* | 3 | -1 | -2
N#C/C(=N\Nc1ccc(S(=O)(=O)N2CCCCC2)cc1)C(N)=S | 7 | 7 | -2 | -4 | 1 | 3
CC1(C)CC(=O)C(N=Nc2cccc(F)c2C#N)=C(O)C1 | -12 | 0 | 6 | -7 | -12 | 7
Cc1cccc(OCCN2C(=O)C(=O)c3cc(C)ccc32)c1 | 17 | 0 | -5 | 0 | 6 | 7
CCC(C)n1c(NC(=O)c2ccccc2)c(C#N)c2nc3ccccc3nc21 (centres undefined) | 17 | 2 | 6 | 19* | -5 | -5
Cc1ccccc1NC(=O)CCC(=O)N/N=C/c1cccnc1 | -4 | 1 | 5 | -4 | 1 | 12
N#Cc1cccc(NC(=O)COc2ccc(-n3ccnc3)cc2)c1 | 0 | 17 | -14 | -17 | 26 | 40*
SMILES | CHRM5 agonist | M4 ag | M4 PAM | CHRM5 PAM | CHRM4 antagonist | CHRM5 antagonist
Cc1nc2ccccc2cc1OCc1ccc(Cl)cc1 | 6 | 5 | -14 | -14 | 19 | 30*
CCN(CC)CCC(C)OC(c1ccccc1)c1ccccc1 (centres undefined) | -13 | 2 | -22 | -33 | 6 | 38*
COc1ccc(/C=C/C(=O)CC(O)(c2ccccc2)C(F)(F)F)cc1 (centres undefined) | -5 | 1 | -14 | -11 | -1 | 3
CN(Cc1ccccc1)C(=O)c1cccc(NC(=O)Cc2ccc(NC(=O)C3CCN(C(=O)C4CCC4)CC3)cc2)c1 | -3 | 7 | -10 | -6 | 6 | 5
CCCNS(=O)(=O)c1cc2c3c(c1)CCN3C(=O)CC2 | -4 | 1 | 5 | 0 | 9 | 2
O=C(Nc1nc(-c2ccccc2)cs1)c1ccccc1NS(=O)(=O)c1ccc(F)cc1 | 8 | 16 | -14 | -20 | 31* | 42*
O=C(O)C1CCN(C(=O)CSc2nnc3ccccn23)CC1 | 1 | 0 | 8 | 7 | -19 | 3
O=S(=O)(Nc1ccc(-c2csc(-c3ccccc3)n2)cc1)c1ccc(F)cc1 | -1 | 0 | 31* | 0 | 3 | 5
Cc1c(C(=O)OCC(C)(C)CN(C)C)oc2ccccc12 | -13 | 1 | -6 | 0 | -3 | -3
O=C(c1cccc(S(=O)(=O)N2CCOCC2)c1)N1CCN(C/C=C/c2ccccc2)CC1 | -12 | 5 | -14 | -49 | -5 | 39*
COc1ccc(S(=O)(=O)N2CCOC2CNC(=O)C(=O)NCc2ccccn2)cc1C (centres undefined) | -2 | 2 | -3 | 2 | -2 | -13
Cc1cc(C)n(-c2ccc(NC(=O)C3CCCCN3Cc3cccc4c3OCO4)cc2)n1 (centres undefined) | -4 | 4 | -2 | -7 | -7 | -1
O=C(COC(=O)c1ccncc1)Nc1cccc2ccccc12 | 0 | 1 | 0 | -5 | 4 | 8
CCOC(=O)N1CCN(C(=O)CNC(=O)c2ccc(Cl)cc2)CC1 | 3 | 0 | -4 | 2 | -1 | 6
O=C(NCCCSc1ccccc1)c1cc(Br)ccc1O | 1 | 13 | -9 | -15 | 2 | 33*
COCCn1c(C)cc(C(=O)COC(=O)c2ccc(Br)o2)c1C | 3 | 2 | 7 | 9 | -4 | -12
COc1cc(C2C=C(c3cccs3)Nc3ncnn32)cc(OC)c1OC (centres undefined) | 19 | 34* | -14 | -9 | 10 | 16
